Measured values: ChEMBL document CHEMBL1122296, “Plasmin-activated prodrugs for cancer chemotherapy. 2. Synthesis and biological activity of peptidyl derivatives of doxorubicin” (1983)

Experiments:
Type in all cases: functional
Gallus gallus [1] = species: Gallus gallus; test: Inhibitory activity against the [3H]thymidine incorporation into DNA of Rous Sarcoma virus transformed chicken embryo fibroblasts at 24 hr of treatment; conditions: read-out: ED50 (the source's name)
Gallus gallus [2] = species: Gallus gallus; test: Inhibitory activity against the [3H]thymidine incorporation into DNA of Rous Sarcoma virus transformed chicken embryo fibroblasts at 5 hr of treatment; conditions: read-out: ED50 (the source's name)
Gallus gallus [3] = species: Gallus gallus; test: Inhibitory activity against the [3H]thymidine incorporation into DNA of normal chicken embryo fibroblasts at 24 hr of treatment; conditions: read-out: ED50 (the source's name)
Gallus gallus [4] = species: Gallus gallus; test: Inhibitory activity against the [3H]-thymidine incorporation into DNA of normal chicken embryo fibroblasts at 5 hr of treatment; conditions: read-out: ED50 (the source's name)
Mus musculus [5] = test: Median survival of treated/ control animals (%T/C) was determined by in vivo antitumor activity against the B16 melanoma cell line at a dose of 15 mg/kg administered intraperitoneally on day 5; conditions: route intraperitoneal
Outline: (§1)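 Murine B16 melanoma implanted intraperitoneally in mice. Drug given intraperitoneally on days 5, 9 and 13 after implantation, with dose expressed as doxorubicin equivalents. Read-out is %T/C, the median survival of treated animals over that of untreated controls.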

Mus musculus [6] = test: Median survival of treated/ control animals (%T/C) was determined by in vivo antitumor activity against the B16 melanoma cell line at a dose of 60 mg/kg administered intraperitoneally on day 5; conditions: route intraperitoneal; outline: as §1
Mus musculus [7] = test: Median survival of treated/ control animals (%T/C) was determined by in vivo antitumor activity against the B16 melanoma cell line at a dose of 75 mg/kg administered intraperitoneally on day 5; conditions: route intraperitoneal; outline: as §1
Mus musculus [8] = test: Median survival of treated/ control animals (%T/C) was determined by in vivo antitumor activity against the B16 melanoma cell line at a dose of 30 mg/kg administered intraperitoneally on day 5; conditions: route intraperitoneal; outline: as §1
Mus musculus [9] = test: Median survival of treated/ control animals (%T/C) was determined by in vivo antitumor activity against the B16 melanoma cell line at a dose of 45 mg/kg administered intraperitoneally on day 5; conditions: route intraperitoneal; outline: as §1
Mus musculus [10] = test: Median survival of treated/ control animals (%T/C) was determined by in vivo antitumor activity against the B16 melanoma cell line at a dose of 5 mg/kg administered intraperitoneally on day 5; conditions: route intraperitoneal; outline: as §1
[11] = Degree of improvement in the selective cytotoxicity of the prodrug (drug 10) to that of the parent drug (drug 1) at 24 hr of treatment; Value is measured as 6.8 times
[12] = Degree of improvement in the selective cytotoxicity of the prodrug (drug 10) to that of the parent drug (drug 1) at 5 hr of treatment; Value is measured as 5.8 times
[13] = Selectivity index between the ED50 value for normal cells to that of transformed chicken embryo fibroblast cells at 24 hr of treatment
[14] = Selectivity index between the ED50 value for normal cells to that of transformed chicken embryo fibroblast cells at 5 hr of treatment
Mus musculus [15] = test: Median survival of treated/ control animals (%T/C) was determined by in vivo antitumor activity against the B16 melanoma cell line at a dose of 12 mg/kg administered intraperitoneally on day 5; conditions: route intraperitoneal; outline: as §1
Mus musculus [16] = test: Median survival of treated/ control animals (%T/C) was determined by in vivo antitumor activity against the B16 melanoma cell line at a dose of 6 mg/kg administered intraperitoneally on day 5; conditions: route intraperitoneal; outline: as §1
Mus musculus [17] = test: Median survival of treated/ control animals (%T/C) was determined by in vivo antitumor activity against the B16 melanoma cell line at a dose of 9 mg/kg administered intraperitoneally on day 5; conditions: route intraperitoneal; outline: as §1
Mus musculus [18] = test: Median survival of treated/ control animals (%T/C) was determined by in vivo antitumor activity against the B16 melanoma cell line at a dose of 3 mg/kg administered intraperitoneally on day 5; conditions: route intraperitoneal; outline: as §1
Mus musculus [19] = test: Median survival of treated/ control animals (%T/C) was determined by in vivo antitumor activity against the B16 melanoma cell line at a dose of 1 mg/kg administered intraperitoneally on day 5; conditions: route intraperitoneal; outline: as §1

Row | SMILES | EC50 (Gallus gallus [1]) [µM] | EC50 (Gallus gallus [2]) [µM] | EC50 (Gallus gallus [3]) [µM] | EC50 (Gallus gallus [4]) [µM] | T/C (Mus musculus [5]) [%] | T/C (Mus musculus [6]) [%] | T/C (Mus musculus [7]) [%] | T/C (Mus musculus [8]) [%] | T/C (Mus musculus [9]) [%] | T/C (Mus musculus [10]) [%] | Improvement [11] | Improvement [12] | Selectivity index [13] | Selectivity index [14] | T/C (Mus musculus [15]) [%] | T/C (Mus musculus [16]) [%] | T/C (Mus musculus [17]) [%] | T/C (Mus musculus [18]) [%] | T/C (Mus musculus [19]) [%]
1 | COc1cccc2c1C(=O)c1c(O)c3c(c(O)c1C2=O)C[C@@](O)(C(=O)CO)C[C@@H]3OC1CC(NC(=O)[C@H](CCCCN)NC(=O)[C@H](CC(C)C)NC(=O)[C@H](N)C(C)C)C(O)C(C)O1 (stereo partly specified) | 0.8 | 26 | 3 | 54 | 103 | 113 | 121 | 97 | 105 | 105 | 6.8 | 5.8 | 3.8 | 2.1 |  |  |  |  | 
2 | COc1cccc2c1C(=O)c1c(O)c3c(c(O)c1C2=O)C[C@@](O)(C(=O)CO)C[C@@H]3OC1CC(NC(=O)[C@H](CCCCN)NC(=O)[C@H](CC(C)C)NC(=O)[C@@H](NC(=O)OC(C)(C)C)C(C)C)C(O)C(C)O1.Cl (stereo partly specified) |  |  |  |  | 100 | 100 |  | 110 |  | 105 |  |  |  |  |  |  |  |  | 
3 | COc1cccc2c1C(=O)c1c(O)c3c(c(O)c1C2=O)C[C@@](O)(C(=O)CO)C[C@@H]3O[C@H]1C[C@H](N)[C@H](O)[C@H](C)O1 [DOXORUBICIN] | 0.18 | 2.5 | 0.1 | 0.9 |  |  |  |  |  |  | 6.8 | 5.8 | 0.56 | 0.36 | 68 | 158 | 90 | 137 | 111
